An excerpt weighted towards active compounds, which were near 2.9% of everything screened.
OX1R antag-1: antagonists of human orexin 1 receptor (OX1R); OX1R-expressing cells, FRET antagonist read-out; Orexin/Hypocretin receptor type 1 (Homo sapiens), O43613; inhibition, % at 6.6 µM; 330,000 compounds, 1.8% hits; in the data active means inhibition mostly above about 38%, no sharp cut-off; inactive means mostly below about 40%;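 further: 0% = agonist challenge alone and 100% = reference antagonist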
Target sequence (O43613 whole entry, looked up): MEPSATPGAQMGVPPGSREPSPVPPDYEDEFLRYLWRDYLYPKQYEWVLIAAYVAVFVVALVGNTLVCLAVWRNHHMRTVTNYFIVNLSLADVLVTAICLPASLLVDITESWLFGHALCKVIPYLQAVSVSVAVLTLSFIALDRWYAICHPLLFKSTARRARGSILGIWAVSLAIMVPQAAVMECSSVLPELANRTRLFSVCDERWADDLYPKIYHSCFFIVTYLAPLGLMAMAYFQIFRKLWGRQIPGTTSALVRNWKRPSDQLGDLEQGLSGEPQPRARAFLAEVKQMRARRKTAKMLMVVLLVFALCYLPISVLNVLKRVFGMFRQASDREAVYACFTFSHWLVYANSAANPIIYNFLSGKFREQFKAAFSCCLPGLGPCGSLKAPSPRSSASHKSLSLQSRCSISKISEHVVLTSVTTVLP
CHO-K1 Ca antag: M1 antagonist counterscreen hit in parental CHO-K1 cells | ATP-induced calcium, Fluo-8 fluorescence | AID 602250 | 360,000 compounds, 0.6% hits | inhibition, % at 3 µM;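 active means inhibition above a per-plate cutoff, the plate's mean sample inhibition plus 3 SD, cut at about 24% in these data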;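 further: 0% = DMSO plus EC80 ATP and 100% = DMSO alone without ATP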
M1 PAM parental: nonselective calcium activators in parental CHO-K1 cells, primary screen, counter-screen for M1 PAM project, cell-based, Fluo-8 calcium fluorescence, full deck, 1536-well | activation, % at 3 µM | ATP EC20; 0% at ATP EC20, 100% at ATP max | 360,000 compounds, 0.02% hits;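 active means activation above the run cutoff, the mean activation of all test compounds plus 3 SD, cut at about 40% in these data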;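 further: peak over basal fluorescence ratio in a 140 s read after ATP addition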
M1 ag parental: counter-screen for M1 agonists: effect in parental CHO-K1 cells; Fluo-8 calcium fluorescence; scaled to maximal ATP response, vehicle zero; activation, % at 3 µM; 360,000 compounds, 0.48% hits; in the data active means activation above about 15%;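 further: untransfected CHO-K1 host cells lacking M1 receptor as counterscreen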
OX1R antag-2: OX1R (HCRTR1) antagonists, primary screen, fluorescence, CHO/OX1R cells, Fluo-8 calcium, orexin A. Orexin/Hypocretin receptor type 1 (Homo sapiens), O43613. Fluo-8 calcium fluorescence. inhibition, % at 5 µM. 330,000 compounds, 0.43% hits;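 active means inhibition above its plate's threshold, mean inhibition of all tested compounds on the plate plus 3 SD, cut at about 37% in these data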;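 further: 0% = orexin A challenge wells and 100% = SB-334867-A antagonist wells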
CHO parental Ca: ATP-evoked calcium signal inhibitors, parental CHO, primary screen, counter-screen for OX1R antagonist project, cell-based, fluorescence, Fluo-8 calcium dye; parental CHO-K1, ATP-induced calcium, Fluo-8 fluorescence; inhibition, % at 5.6 µM; 330,000 compounds, 0.63% hits;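 active means inhibition above that plate's mean sample inhibition plus 3 SD, cut at about 26% in these data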;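 further: 0% = ATP-challenged DMSO wells and 100% = DMSO wells without ATP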
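Assay system – parental CHO cells · Reagent – ATP stimulus · Detection – intracellular calcium via Fluo-8 no-wash fluorescent dye · Evaluation – percent inhibition of ATP-evoked calcium rise, normalized to controls · Controls – ATP wells versus no-ATP DMSO wells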
* = called active by the depositor; nt = not tested or not shown.

SMILES | OX1R antag-1 | CHO-K1 Ca antag | M1 PAM parental | M1 ag parental | OX1R antag-2 | CHO parental Ca
O=S(=O)(Nc1cccc(-c2nnco2)c1)c1ccc(F)cc1F | 6 | -2 | 2 | 1 | -12 | -3
CCC(C)[C@H]1CNC(=O)C(=O)N1CCCCC1CCCCC1 (stereo partly drawn) | nt | -9 | -13 | 0 | nt | nt
Cc1cc(NC(=O)c2oc3ccccc3c2C)ccc1-n1cnnn1 | 39* | 4 | -4 | 2 | -5 | -17
Cc1sc2ncnc(NCC(O)c3ccccc3)c2c1C (stereo not drawn) | 28 | 14 | 7 | 17* | 20 | 43*
O=C1CCCN1CCCNc1nc(NCc2ccccc2)nc2ccsc12 | nt | 84* | -16 | 86* | nt | nt
CC(OC(=O)Cn1cnc2c1c(=O)n(C)c(=O)n2C)C(=O)Nc1ccc(Cl)cc1 (stereo not drawn) | 17 | -9 | -13 | 2 | -9 | -4
Cc1ccc(N2C(=O)CC(Sc3ncccn3)C2=O)cc1C (stereo not drawn) | nt | -9 | 19 | 0 | nt | nt
COc1ccc(-c2cc(C(=O)Nc3c(Cl)cc(Cl)cc3Cl)c3ccccc3n2)cc1OC | 3 | -11 | 2 | 0 | -39 | -24
COc1ccc(C(=O)N/C(=C/c2ccco2)C(=O)N2CCCCCC2)cc1 | 26 | -13 | -6 | 0 | -17 | -8
COc1ccc(-c2nc3cc(C)c(Br)c(C)n3c2CC(C)(C)C)cc1OC | nt | -3 | 19 | 0 | nt | nt
COc1ccc(-n2nc3c(c2NC(=O)c2ccc(S(=O)(=O)N4CCOCC4)cc2)CS(=O)C3)cc1 (stereo not drawn) | 13 | -8 | 10 | 2 | -5 | 1
O=C1C(=O)N(CCS(=O)(=O)c2ccccc2)c2ccc(Cl)cc21 | 13 | 0 | -4 | 1 | -20 | -21
COC(=O)c1cnc(SCc2ccc(C)cc2)n1C | 20 | -14 | 10 | 1 | -1 | -12
Cc1cccc(-c2noc(CN(C(=O)c3ccc4c(c3)OCO4)C(C)C)n2)c1 | 69* | -7 | 16 | 2 | 10 | -20
CCN1CCN(C(=O)c2cc3cc(F)ccc3[nH]2)CC1 | 5 | 34* | -29 | 0 | -14 | -7
CN(C)S(=O)(=O)c1cccc(NC(=O)c2ccc(COc3ccccc3)cc2)c1 | 11 | 30* | -11 | 18* | 29 | 56*
COc1cccc(CN2CCNC(=O)C2CC(=O)NC2CCCCCCC2)c1 (stereo not drawn) | 6 | -8 | 4 | 0 | -27 | -23
CCOC(=O)C1=C(Cn2cnc3ccccc32)NC(=O)NC1c1cc(C)ccc1C (stereo not drawn) | 39 | 3 | 16 | 4 | 79* | 95*
C=CC[n+]1c(/C=C/c2ccc(OC(C)=O)c(OC)c2)ccc2ccccc21 | 48* | -14 | -9 | 1 | -9 | 6
COc1ccc(NC(=S)NC(NC(=O)c2cccc(C)c2)C(Cl)(Cl)Cl)c([N+](=O)[O-])c1 (stereo not drawn) | 61 | -4 | 10 | 3 | -13 | -9
COc1ccc(-n2sc3ccc(F)cc3c2=O)cc1 | 7 | -8 | 9 | 7 | 42 | 65*
CCCCNC(=O)C1(C)CCC(=O)N1c1cc(C(C)(C)C)nn1C (stereo not drawn) | nt | 32* | -2 | 0 | nt | nt
Cc1ccc(CS(=O)Cc2ccc(C(=O)N3CCN(c4cccc(C)c4C)CC3)o2)cc1 (stereo not drawn) | nt | -2 | 12 | 9 | nt | nt
CCc1cccc(C)c1NC(=O)CN(C)Cc1ccc(Br)cc1 | 21 | -10 | 18 | 3 | 9 | 40*
CCCc1ccc(C(C)NC(=S)NCc2ccc(F)cc2)cc1 (stereo not drawn) | 10 | 16 | -10 | 17* | 25 | 33*
SMILES | OX1R antag-1 | CHO-K1 Ca antag | M1 PAM parental | M1 ag parental | OX1R antag-2 | CHO parental Ca
COc1ccc(-c2c3c([nH]c(=S)c2C#N)CCC3)cc1 | nt | 26* | -4 | -1 | nt | nt
COc1ccc(OCC(=O)Nc2cccc(NC(=O)COc3ccc(OC)cc3)n2)cc1 | 17 | -10 | 22 | 1 | -25 | -14
O=[N+]([O-])c1ccc(N/N=C/c2c[nH]c3ccccc23)c(S(=O)(=O)Nc2ccc(Cl)cc2)c1 | 5 | -6 | 14 | 0 | 2 | 5
COn1c(C)c(C(C)=O)c2c3no[n+]([O-])c3ccc21 | 22 | -1 | -8 | 0 | -6 | -12
O=C(Nc1ncc([N+](=O)[O-])s1)c1ccccc1Br | 43* | -3 | 4 | 13 | -2 | 4
O=C(Cn1cc(COc2ccc(Br)cc2[N+](=O)[O-])nn1)c1ccc(O)cc1 | nt | 25* | -9 | 2 | nt | nt
Cc1ccc2nc3ccc(N4CCCCCCC4)nn3c(=O)c2c1 | 56 | 2 | 18 | 1 | -26 | -10
COC(=O)c1ccc(NC(=O)Nc2ccc(F)c(Cl)c2)cc1 | 59* | 17 | 3 | 15* | 19 | 41*
Cc1ccc(C)c(S(=O)(=O)N2CCN(C(=O)c3ccccc3Cc3ccccc3)CC2)c1 | 19 | 4 | -15 | 1 | -40 | -24
COc1cc(OC)cc(-c2nc3cc(C)ccc3o2)c1 | 42* | -2 | 12 | 0 | -3 | -16
Cc1ccc([C@@H]2CC=C(C(=O)O)[C@H](c3ccc(Cl)cc3)N2S(=O)(=O)c2ccc(C)cc2)cc1 | 46 | -15 | 14 | 0 | -17 | -8
COC(=O)[C@@H](Cc1ccccc1)NC(=O)NCCc1ccc(OC)c(OC)c1 | 11 | -2 | 0 | 2 | -7 | -2
COc1ccc(NC(=O)c2cc(-c3cc(C)cc(C)c3O)n[nH]2)cc1Cl | 79* | 21 | 3 | 6 | 8 | 15
CN1C(=O)N(C)C2(c3ccccc3)NC(=O)NC12c1ccccc1 (stereo not drawn) | -30 | 29* | -8 | 0 | -7 | -16
COc1ccc(N(CC(=O)Nc2ccc(C(C)C)cc2)S(=O)(=O)c2c(C)noc2C)cc1 | 24 | 8 | -10 | 0 | 0 | -20
Cc1[nH]c2ccccc2c1C(=O)C(=O)NCc1cccs1 | 12 | -2 | 18 | 2 | -5 | -5
O=S(=O)(NC1CCCC1)c1ccc(S(=O)(=O)N2CCc3ccccc32)cc1 | 32 | 7 | 4 | 16* | -3 | 39*
C/C(=N\Nc1ccc([N+](=O)[O-])cc1)c1ccc(C#N)cc1 | 18 | 0 | 7 | 0 | -4 | 14
Cc1cc(O)c(N)c(C)c1Cl | 54* | 0 | 13 | 0 | -22 | -14
COc1ccc(Nc2c(-c3ccc(F)cc3)nc3nc(C)cc(C)n23)cc1 | nt | -7 | 7 | -1 | nt | nt
Cc1cc(O)c(C(=O)/C=C/c2cccc([N+](=O)[O-])c2)c(=O)o1 | 5 | -18 | 30 | 2 | -20 | -10
O=C(Nc1ccc(Cl)cn1)C1CCCN1S(=O)(=O)c1cccc2ccccc12 (stereo not drawn) | 64* | -2 | 4 | 1 | 3 | -10
COc1ccc(OC)c(CNn2c(-c3cccc(C)c3)nc3ccccc3c2=O)c1 | 50* | -14 | 12 | 2 | 6 | -26

Screening results: PubChem, The Scripps Research Institute Molecular Screening Center
